Tests used:
[1] = system: PC-3; assay: Cytotoxicity against human PC3 cells after 72 hrs by MTT assay; assay type: functional, cell-based; settings: PC-3, 72 h
Procedure, shortened: (§1)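 MTT colorimetric assay on human cancer cell lines; IC50 growth inhibitory concentration determined in vitro for each compound.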

[2] = system: SK-MEL-28; assay: Cytotoxicity against human SK-MEL-28 cells after 72 hrs by MTT assay; assay type: functional, cell-based; settings: SK-MEL-28, 72 h; procedure, shortened: as §1
[3] = system: LoVo; assay: Cytotoxicity against human LoVo cells after 72 hrs by MTT assay; assay type: functional, cell-based; procedure, shortened: as §1
[4] = system: A549; assay: Cytotoxicity against human A549 cells after 72 hrs by MTT assay; assay type: functional, cell-based; settings: A549, 72 h; procedure, shortened: as §1
[5] = Cytotoxicity against human OE21 cells after 72 hrs by MTT assay; assay type: functional, cell-based; settings: OE21, 72 h; procedure, shortened: as §1
[6] = Cytotoxicity against human U373 cells after 72 hrs by MTT assay; assay type: functional, cell-based, U-373MG ATCC; settings: U373 MG; procedure, shortened: as §1
[7] = Cytotoxicity against human U373 cells assessed as growth inhibition at MTT assay-related IC50 by quantitative video microscopy relative to control; assay type: functional, U-373MG ATCC
[8] = Induction of human U373 cell death assessed as morphological changes at MTT assay-related IC50 after 72 hrs by quantitative video microscopy; assay type: functional, U-373MG ATCC
[9] = Cytostatic activity against human U373 cells assessed as growth inhibition at MTT assay-related IC50 by quantitative video microscopy relative to control; assay type: functional, U-373MG ATCC

Compound | IC50 [1] [µM] | IC50 [2] [µM] | IC50 [3] [µM] | IC50 [4] [µM] | IC50 [5] [µM] | IC50 [6] [µM] | growth inhibition (GI) [7] [%] | Activity [8] [%] | growth inhibition (GI) [9] [%]
COc1cc(C(=O)O)ccc1O [VANILLIC ACID] | > 100 | > 100 | 91 | > 100 | 61 | > 100 | – | – | –
CC(C)=CCC/C(C)=C/COc1cc(O)c2c(c1)C(=O)c1cc(C)cc(O)c1C2=O | 30 | 40 | 14 | 32 | > 100 | 18 | 90 | 100 | –
COc1cc(/C=C/CO)cc(OC)c1OC/C=C(\C)CCC=C(C)C [NELUMOL A] | 40 | 72 | 38 | 76 | 39 | 42 | 80 | 17 | –
CC(=O)c1c(O)cc(OC/C=C(\C)CC/C=C(\C)CCC=C(C)C)cc1O | 38 | 33 | 32 | 26 | 18 | 33 | 70 | 42 | –
CC(C)=CCC/C(C)=C/COc1ccc2ccc(=O)oc2c1 [AURAPTENE] | 65 | 87 | 66 | 82 | 58 | 82 | 90 | 58 | –
COc1cc(/C=C/C=O)cc(OC)c1OC/C=C(\C)CCC=C(C)C [NELUMAL A] | 39 | 26 | 23 | 71 | 27 | 8 | 80 | 100 | –
CC(C)=CCOc1ccc(C(=O)/C=C/c2ccc(O)cc2)c(O)c1 | > 100 | > 100 | 57 | 66 | 58 | 87 | 70 | 17 | –
COc1cc(/C=C/C(=O)O)ccc1O [FERULATE] | > 100 | > 100 | 95 | > 100 | 68 | > 100 | – | – | –
COc1cc(/C=C/C=O)cc(OC)c1O | 63 | 66 | 33 | > 100 | 39 | 56 | – | 2 | 50
CC(=O)c1ccc(O)cc1O | > 100 | > 100 | 97 | > 100 | 45 | > 100 | – | – | –
COc1cc(/C=C/CO)ccc1OC/C=C(\C)CCC=C(C)C | 21 | 31 | 27 | 29 | 23 | 25 | 80 | 41 | –
COc1cc(/C=C/CO)cc(OC)c1O | > 100 | > 100 | > 100 | > 100 | 80 | > 100 | – | – | –
CC(=O)c1ccc(OCC=C(C)C)cc1O | > 100 | > 100 | > 100 | > 100 | > 100 | > 100 | – | – | –
CC(C)=CCOc1ccc(C(=O)O)cc1 [VALENCIC ACID] | > 100 | > 100 | > 100 | > 100 | > 100 | > 100 | – | – | –
CC(C)=CCOc1cc(O)c2c(c1)C(=O)c1cc(C)cc(O)c1C2=O [MADAGASCIN] | 6 | 7 | 8 | 20 | 10 | 5 | 80 | 95 | –
COc1cc(/C=C/CO)ccc1O [CONIFERYL ALCOHOL] | 84 | > 100 | 64 | 85 | 60 | 97 | 80 | 26 | –
COc1cc(/C=C/C=O)ccc1O [CONIFERYL ALDEHYDE] | 35 | 33 | 23 | 59 | 29 | 28 | – | 13 | 50
COc1c(OCC=C(C)C)ccc2ccc(=O)oc12 [LACINARTIN] | 46 | > 100 | 40 | 95 | > 100 | 70 | 80 | 37 | –
Cc1cc(O)c2c(c1)C(=O)c1cc(O)cc(O)c1C2=O [EMODIN] | 35 | 35 | 27 | 28 | 29 | 31 | 90 | 99 | –
